Laboratory results from ChEMBL document CHEMBL4118197, “The discovery and preclinical evaluation of BMS-707035, a potent HIV-1 integrase strand transfer inhibitor” (Bioorg Med Chem Lett, 2018).

What was measured:
[1] = molecular target: Human immunodeficiency virus type 1 integrase (Human immunodeficiency virus 1, UniProt Q7ZJM1); assay: Inhibition of HIV1 integrase strand transfer activity
[2] = Clearance in Sprague-Dawley rat at 1 mg/kg, iv after 4 hrs; assay type: ADME, organism-based; conditions: in vivo
Method in brief: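 Male Sprague-Dawley rats given 1 mpk IV in PEG400/ethanol (90:10); blood sampled at 5 and 30 min and 1, 2 and 4 h post-dose; clearance from plasma profile.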

Human immunodeficiency virus type 1 integrase, sequence (Q7ZJM1 whole entry): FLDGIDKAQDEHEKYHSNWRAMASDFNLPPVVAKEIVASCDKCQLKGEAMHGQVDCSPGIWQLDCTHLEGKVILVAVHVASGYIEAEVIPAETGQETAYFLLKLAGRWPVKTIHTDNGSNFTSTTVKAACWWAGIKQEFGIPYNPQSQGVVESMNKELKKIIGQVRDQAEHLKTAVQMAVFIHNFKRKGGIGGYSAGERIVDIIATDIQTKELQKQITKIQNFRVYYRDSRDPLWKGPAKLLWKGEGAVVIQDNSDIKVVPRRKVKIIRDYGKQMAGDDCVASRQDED

IC50 [1]: 3 nM
clearance [2]: 11 mL/min/kg
SMILES: Cc1cc(CNC(=O)c2nc3n(c(=O)c2O)CCOC3(C)C)ccc1F
